Test results published in ChEMBL document CHEMBL4251563, “Design and synthesis of thienopyrimidine urea derivatives with potential cytotoxic and pro-apoptotic activity against breast cancer cell line MCF-7” (Eur J Med Chem, 2018).
One block for each molecule: values may come before it.

Key:
MCF7 [1] = assay: Antiproliferative activity against human MCF7 cells after 48 hrs by sulforhodamine B assay; format: functional, cell-based; conditions: MCF7, 48 h
Outline: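 MCF-7 cells seeded at 5×10^4–10^5 cells/well, allowed to attach 24 h, then exposed to 0, 5, 12.5, 25 and 50 µg/mL for 48 h. Compounds were dissolved in DMSO and diluted with saline; controls got vehicle only; four wells per concentration. Cells fixed with cold 50% TCA, stained with 0.4% SRB, dye solubilised in 10 mM tris pH 10.5, OD read at 564 nm. Survival fraction = OD treated/OD control; IC50 taken from the survival-versus-concentration plot.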

MCF7 [2] = assay: Potency index, ratio of doxorubicin IC50 to compound IC50 for antiproliferative activity against human MCF7 cells; format: functional
MCF7 [3] = assay: Cell cycle arrest in human MCF7 cells assessed as increase in accumulation at pre-G1 phase at 7.1 uM after 24 hrs by propidium iodide staining-based flow cytometry relative to control; format: functional
Outline: (§1)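 MCF-7 cells treated 24 h with 7.10 µM. Cells washed with ice-cold PBS, fixed in ice-cold 70% ethanol, resuspended with 0.1 mg/mL RNase and stained with propidium iodide. DNA content read by FACSCalibur flow cytometry to give phase distribution (pre-G1/sub-G1, G1, S, G2/M).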

MCF7 [4] = assay: Cell cycle arrest in human MCF7 cells assessed as increase in accumulation at G2/M phase at 7.1 uM after 24 hrs by propidium iodide staining-based flow cytometry relative to control; format: functional; outline: as §1
MCF7 [5] = assay: Cell cycle arrest in human MCF7 cells assessed as accumulation at G1 phase at 7.1 uM after 24 hrs by propidium iodide staining-based flow cytometry (reference value: 66.4%); format: functional; outline: as §1
MCF7 [6] = assay: Cell cycle arrest in human MCF7 cells assessed as accumulation at G2/M phase at 7.1 uM after 24 hrs by propidium iodide staining-based flow cytometry (reference value: 7.2%); format: functional; outline: as §1
MCF7 [7] = assay: Cell cycle arrest in human MCF7 cells assessed as accumulation at S phase at 7.1 uM after 24 hrs by propidium iodide staining-based flow cytometry (reference value: 25.2%); format: functional; outline: as §1
MCF7 [8] = assay: Induction of apoptosis in human MCF7 cells assessed as necrotic cells at 7.1 uM after 24 hrs by Annexin V-FITC/propidium iodide staining based flow cytometry (reference value: 0.1%); format: functional
MCF7 [9] = assay: Induction of apoptosis in human MCF7 cells assessed as late apoptotic cells at 7.1 uM after 24 hrs by Annexin V-FITC/propidium iodide staining based flow cytometry (reference value: 0.3%); format: functional
MCF7 [10] = assay: Induction of apoptosis in human MCF7 cells assessed as early apoptotic cells at 7.1 uM after 24 hrs by Annexin V-FITC/propidium iodide staining based flow cytometry (reference value: 0.7%); format: functional
MCF7 [11] = assay: Induction of apoptosis in human MCF7 cells assessed as viable cells at 7.1 uM after 24 hrs by Annexin V-FITC/propidium iodide staining based flow cytometry (reference value: 99.9%); format: functional
MCF7 [12] = assay: Induction of apoptosis in human MCF7 cells assessed as early apoptotic cells at 7.1 uM after 24 hrs by Annexin V-FITC/propidium iodide staining based flow cytometry relative to control; format: functional
MCF7 [13] = assay: Induction of apoptosis in human MCF7 cells assessed as BAX expression levels at 7.1 uM after 24 hrs by SYBR Green dye-based RT-PCR analysis (reference value: 196 IU/ml); format: functional
MCF7 [14] = assay: Induction of apoptosis in human MCF7 cells assessed as Bcl2 expression levels at 7.1 uM after 24 hrs by SYBR Green dye-based RT-PCR analysis (reference value: 538306 IU/ml); format: functional
MCF7 [15] = assay: Induction of apoptosis in human MCF7 cells assessed as p53 expression levels at 7.1 uM after 24 hrs by SYBR Green dye-based RT-PCR analysis (reference value: 244 IU/ml); format: functional
MCF7 [16] = assay: Induction of apoptosis in human MCF7 cells assessed as active caspase3 expression levels at 7.1 uM after 24 hrs by SYBR Green dye-based RT-PCR analysis (reference value: 75 IU/ml); format: functional
DNA topoisomerase 2-beta = DNA topoisomerase 2-beta (Homo sapiens, UniProt Q02880); assay: Inhibition of human topoisomerase 2beta after 2 hrs at 37 degC by ELISA
Outline: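 Sandwich ELISA: standard or sample incubated 2 h at 37°C, then biotin-antibody 1 h at 37°C, then HRP-avidin 1 h at 37°C, then TMB 15–30 min at 37°C in the dark. OD read at 450 nm.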

[17] = biological target: T1, Vascular endothelial growth factor receptor 2 (Homo sapiens, UniProt P35968); assay: Inhibition of human VEGFR2 after 2 hrs by ELISA
[18] = biological target: T1, Vascular endothelial growth factor receptor 2; assay: Potency index, ratio of sorafenib IC50 to compound IC50 for inhibition of human VEGFR2
MCF7 [19] = assay: Cell cycle arrest in human MCF7 cells assessed as accumulation at subG1 phase at 7.1 uM after 24 hrs by propidium iodide staining-based flow cytometry (reference value: 1.2%); format: functional; outline: as §1

Chain of DNA topoisomerase 2-beta (Q02880 whole entry): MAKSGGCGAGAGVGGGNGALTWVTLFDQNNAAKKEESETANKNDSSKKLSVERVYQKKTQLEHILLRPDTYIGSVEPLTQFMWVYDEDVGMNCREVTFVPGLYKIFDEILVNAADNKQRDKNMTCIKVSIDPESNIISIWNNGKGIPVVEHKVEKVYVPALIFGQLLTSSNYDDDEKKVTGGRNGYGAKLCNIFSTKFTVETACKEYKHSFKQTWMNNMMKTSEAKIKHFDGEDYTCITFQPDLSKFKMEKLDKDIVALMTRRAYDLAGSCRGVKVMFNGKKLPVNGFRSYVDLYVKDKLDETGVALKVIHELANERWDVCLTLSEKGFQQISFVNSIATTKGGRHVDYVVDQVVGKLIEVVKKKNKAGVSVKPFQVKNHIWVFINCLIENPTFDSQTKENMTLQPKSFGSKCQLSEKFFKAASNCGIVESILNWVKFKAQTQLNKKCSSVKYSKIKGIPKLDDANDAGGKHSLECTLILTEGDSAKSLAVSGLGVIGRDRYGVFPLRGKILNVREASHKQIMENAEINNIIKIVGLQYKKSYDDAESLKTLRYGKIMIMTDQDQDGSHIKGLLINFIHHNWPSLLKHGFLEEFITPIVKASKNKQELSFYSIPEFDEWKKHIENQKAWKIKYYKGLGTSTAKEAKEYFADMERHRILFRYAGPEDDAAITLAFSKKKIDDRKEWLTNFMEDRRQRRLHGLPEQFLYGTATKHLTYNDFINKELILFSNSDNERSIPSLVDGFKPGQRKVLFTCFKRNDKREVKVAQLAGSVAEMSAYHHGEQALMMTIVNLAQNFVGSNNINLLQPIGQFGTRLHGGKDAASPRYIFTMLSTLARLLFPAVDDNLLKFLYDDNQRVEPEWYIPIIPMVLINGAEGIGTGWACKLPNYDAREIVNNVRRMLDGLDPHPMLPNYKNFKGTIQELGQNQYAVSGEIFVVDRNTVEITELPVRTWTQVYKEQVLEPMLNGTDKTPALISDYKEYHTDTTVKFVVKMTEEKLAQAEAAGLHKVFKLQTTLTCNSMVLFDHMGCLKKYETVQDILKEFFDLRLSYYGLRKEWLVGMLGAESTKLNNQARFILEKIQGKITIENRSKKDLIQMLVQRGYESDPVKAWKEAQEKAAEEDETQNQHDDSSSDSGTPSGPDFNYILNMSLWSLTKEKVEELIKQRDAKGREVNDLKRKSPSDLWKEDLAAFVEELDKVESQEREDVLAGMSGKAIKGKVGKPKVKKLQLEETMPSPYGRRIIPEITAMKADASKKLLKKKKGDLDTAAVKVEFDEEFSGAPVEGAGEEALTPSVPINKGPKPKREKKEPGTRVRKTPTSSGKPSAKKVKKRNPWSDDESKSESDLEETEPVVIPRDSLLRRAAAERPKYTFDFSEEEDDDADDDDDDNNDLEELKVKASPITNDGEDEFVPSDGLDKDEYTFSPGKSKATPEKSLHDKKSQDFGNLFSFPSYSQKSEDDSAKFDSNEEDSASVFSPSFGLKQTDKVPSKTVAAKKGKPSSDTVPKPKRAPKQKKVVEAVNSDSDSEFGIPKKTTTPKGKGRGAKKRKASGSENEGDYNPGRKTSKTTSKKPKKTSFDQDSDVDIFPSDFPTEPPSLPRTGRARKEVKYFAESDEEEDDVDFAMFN
T1 sequence (P35968 whole entry): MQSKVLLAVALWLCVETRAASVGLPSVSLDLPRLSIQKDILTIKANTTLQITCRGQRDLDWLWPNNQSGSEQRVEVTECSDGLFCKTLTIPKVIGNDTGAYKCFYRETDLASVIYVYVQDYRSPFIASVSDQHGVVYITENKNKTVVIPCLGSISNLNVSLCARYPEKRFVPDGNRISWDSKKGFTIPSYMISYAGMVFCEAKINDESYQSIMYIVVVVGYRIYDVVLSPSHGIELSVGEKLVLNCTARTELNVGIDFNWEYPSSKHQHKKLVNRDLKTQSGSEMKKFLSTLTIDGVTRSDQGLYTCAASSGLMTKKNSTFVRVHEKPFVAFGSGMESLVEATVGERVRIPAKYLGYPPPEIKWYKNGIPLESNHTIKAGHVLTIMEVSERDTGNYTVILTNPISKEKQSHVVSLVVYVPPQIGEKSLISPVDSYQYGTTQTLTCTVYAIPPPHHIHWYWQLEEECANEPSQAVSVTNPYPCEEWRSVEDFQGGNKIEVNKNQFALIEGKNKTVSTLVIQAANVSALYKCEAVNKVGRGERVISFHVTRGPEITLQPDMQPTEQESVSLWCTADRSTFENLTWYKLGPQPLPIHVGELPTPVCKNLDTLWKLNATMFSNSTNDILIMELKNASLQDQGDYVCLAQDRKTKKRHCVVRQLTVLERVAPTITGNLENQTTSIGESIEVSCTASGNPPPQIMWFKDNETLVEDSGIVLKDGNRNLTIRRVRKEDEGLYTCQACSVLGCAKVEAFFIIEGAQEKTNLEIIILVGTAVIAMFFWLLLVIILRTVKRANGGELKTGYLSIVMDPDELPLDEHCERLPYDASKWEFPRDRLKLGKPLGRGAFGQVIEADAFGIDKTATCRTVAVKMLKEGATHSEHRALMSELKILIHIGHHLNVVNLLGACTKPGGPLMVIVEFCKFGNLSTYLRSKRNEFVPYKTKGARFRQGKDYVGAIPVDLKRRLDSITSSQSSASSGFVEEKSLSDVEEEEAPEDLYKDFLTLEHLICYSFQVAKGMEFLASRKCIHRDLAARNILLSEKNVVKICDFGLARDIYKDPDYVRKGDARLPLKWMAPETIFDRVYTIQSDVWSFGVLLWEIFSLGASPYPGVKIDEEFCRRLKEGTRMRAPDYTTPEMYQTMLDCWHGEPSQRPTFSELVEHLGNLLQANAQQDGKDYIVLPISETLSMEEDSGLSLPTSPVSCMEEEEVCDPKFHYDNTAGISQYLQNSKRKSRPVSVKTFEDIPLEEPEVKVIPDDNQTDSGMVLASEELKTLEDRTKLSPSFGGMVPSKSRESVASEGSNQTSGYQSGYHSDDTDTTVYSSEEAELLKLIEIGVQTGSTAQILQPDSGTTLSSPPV

SMILES: O=C(NNc1ncnc2sc3c(c12)CCCC3)Nc1cc(C(F)(F)F)ccc1F
IC50 (MCF7 [1]): 28.2 µM

SMILES: O=C(Nc1ccc(Nc2ncnc3sc4c(c23)CCCC4)cc1)Nc1cccc(C(F)(F)F)c1
IC50 (MCF7 [1]): 51.7 µM

SMILES: O=C(Nc1ccc(Nc2ncnc3sc4c(c23)CCCC4)cc1)Nc1c(Cl)cccc1Cl
IC50 (MCF7 [1]): 103 µM

SMILES: Brc1ccc(-c2cs/c(=N\c3ccc(Nc4ncnc5sc6c(c45)CCCC6)cc3)n2-c2ccccc2)cc1
IC50 (MCF7 [1]): 37.3 µM

SMILES: Cc1cccc(Cl)c1NC(=O)NNc1ncnc2sc3c(c12)CCCC3
IC50 (MCF7 [1]): 90.2 µM

SMILES: COc1ccc(NC(=S)Nc2ccc(Nc3ncnc4sc5c(c34)CCCC5)cc2)cc1
IC50 (MCF7 [1]): 79.1 µM

SMILES: S=C(Nc1ccc(Cl)cc1)Nc1ccc(Nc2ncnc3sc4c(c23)CCCC4)cc1
IC50 (MCF7 [1]): 51.5 µM

SMILES: S=C(Nc1ccccc1)Nc1ccc(Nc2ncnc3sc4c(c23)CCCC4)cc1
IC50 (MCF7 [1]): 48.2 µM

SMILES: O=C(NNc1ncnc2sc3c(c12)CCCC3)Nc1ccc(Cl)c(C(F)(F)F)c1
IC50 (MCF7 [1]): 53.4 µM

SMILES: COc1cccc2c1C(=O)c1c(O)c3c(c(O)c1C2=O)C[C@@](O)(C(=O)CO)C[C@@H]3O[C@H]1C[C@H](N)[C@H](O)[C@H](C)O1 [DOXORUBICIN]
IC50 (MCF7 [1]): 10.6 µM
Activity (MCF7 [13]): 1824021 IU/ml
Activity (MCF7 [14]): 8 IU/ml
Activity (MCF7 [15]): 1271.6 IU/ml
Activity (MCF7 [16]): 363940 IU/ml
IC50 (DNA topoisomerase 2-beta): 3.5 µM

SMILES: S=C(Nc1ccccc1)Nc1nnc2c3c4c(sc3ncn12)CCCC4
IC50 (MCF7 [1]): 80.9 µM

SMILES: O=C(Nc1cccc(C(F)(F)F)c1)Nc1nnc2c3c4c(sc3ncn12)CCCC4
IC50 (MCF7 [1]): 68.5 µM

SMILES: Cc1cccc(NC(=S)Nc2ccc(Nc3ncnc4sc5c(c34)CCCC5)cc2)c1
IC50 (MCF7 [1]): 38.8 µM

SMILES: Cc1ccc(NC(=S)Nc2ccc(Nc3ncnc4sc5c(c34)CCCC5)cc2)cc1
IC50 (MCF7 [1]): 56.1 µM

SMILES: S=C(Nc1ccc(Br)cc1)Nc1ccc(Nc2ncnc3sc4c(c23)CCCC4)cc1
IC50 (MCF7 [1]): 9.55 µM
Ratio IC50 (MCF7 [2]): 1.03 - 1.5

SMILES: Cc1cccc(Cl)c1NC(=O)Nc1ccc(Nc2ncnc3sc4c(c23)CCCC4)cc1
IC50 (MCF7 [1]): 53.9 µM

SMILES: Cc1cccc(Cl)c1NC(=S)Nc1ccc(Nc2ncnc3sc4c(c23)CCCC4)cc1
IC50 (MCF7 [1]): 52.1 µM

Now from value to molecule, other results behind:

IC50 (MCF7 [1]): 88.9 µM
SMILES: O=C(NNc1ncnc2sc3c(c12)CCCC3)Nc1c(Cl)cccc1Cl

IC50 (MCF7 [1]): 235 µM
SMILES: Cc1cccc(Cl)c1-n1c(-c2ccc(Br)cc2)co/c1=N\c1ccc(Nc2ncnc3sc4c(c23)CCCC4)cc1

IC50 (MCF7 [1]): 99.9 µM
SMILES: Cc1cccc(NC(=S)Nc2nnc3c4c5c(sc4ncn23)CCCC5)c1

IC50 (MCF7 [1]): 7.1 µM
IC50 (DNA topoisomerase 2-beta): 9.29 µM
IC50 [17]: 0.2 µM
Ratio IC50 [18]: 2.1
SMILES: O=C(Nc1ccc(Nc2ncnc3sc4c(c23)CCCC4)cc1)Nc1ccc(Cl)c(C(F)(F)F)c1
Ratio IC50 (MCF7 [2]): 1.03 - 1.5
fold change (FC) (MCF7 [3]): 15.1
fold change (FC) (MCF7 [4]): 2.2
Activity (MCF7 [5]): 36.3%
Activity (MCF7 [6]): 16.3%
Activity (MCF7 [7]): 29.2%
Activity (MCF7 [8]): 3%
Activity (MCF7 [9]): 7%
Activity (MCF7 [10]): 21%
Activity (MCF7 [11]): 69%
fold change (FC) (MCF7 [12]): 30
Activity (MCF7 [13]): 389968 IU/ml
Activity (MCF7 [14]): 131 IU/ml
Activity (MCF7 [15]): 77214 IU/ml
Activity (MCF7 [16]): 64223 IU/ml
Activity (MCF7 [19]): 18.2%

IC50 (MCF7 [1]): 71.9 µM
SMILES: O=C(Nc1cc(C(F)(F)F)ccc1F)Nc1nnc2c3c4c(sc3ncn12)CCCC4

IC50 (MCF7 [1]): 29.1 µM
SMILES: Cc1cccc(Cl)c1NC(=O)Nc1nnc2c3c4c(sc3ncn12)CCCC4

IC50 (MCF7 [1]): 10.3 µM
SMILES: O=C(Nc1ccc(Nc2ncnc3sc4c(c23)CCCC4)cc1)Nc1cc(C(F)(F)F)ccc1F
Ratio IC50 (MCF7 [2]): 1.03 - 1.5

IC50 (MCF7 [1]): 22.7 µM
SMILES: O=C(NNc1ncnc2sc3c(c12)CCCC3)Nc1cccc(C(F)(F)F)c1
